ChEMBL document CHEMBL3627638, “Mixed up minor groove binders: Convincing A·T specific compounds to recognize a G·C base pair” (Bioorg Med Chem Lett, 2015)
Calls of active or inactive are those of the source. No cut-off for these calls is given here.

What was measured:
Nucleic Acid [1] = experiment: Binding affinity to hairpin oligomer duplex A4GCT4 DNA (unknown origin) by ESI mass spectrometry; type: nucleic-acid assay; conditions: Homo sapiens
Nucleic Acid [2] = experiment: Binding affinity to hairpin oligomer duplex A4GT4 DNA (unknown origin) assessed as change in melting temperature at 2:1 drug/DNA ratio by spectrophotometry; type: nucleic-acid assay
Nucleic Acid [3] = experiment: Binding affinity to hairpin oligomer duplex A4T4 DNA (unknown origin) at 4:1 drug/DNA ratio by ESI mass spectrometry; type: nucleic-acid assay; conditions: Homo sapiens
How it was run: (§1)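 Competition ESI-MS run on a mixture of DNA sequences with a pure GC sequence as non-binding internal standard. Ligand was titrated at 1:1, 2:1 and 4:1 mole ratios to each single sequence (e.g. 10 μM ligand to 5 μM DNA). Relative peak intensities of free DNA and ligand-DNA complexes were compared.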

Nucleic Acid [4] = experiment: Binding affinity to hairpin oligomer duplex A4GCT4 DNA (unknown origin) assessed as change in melting temperature at 2:1 drug/DNA ratio by spectrophotometry; type: nucleic-acid assay
Nucleic Acid [5] = experiment: Binding affinity to hairpin oligomer duplex A4GT4 DNA (unknown origin) at 4:1 drug/DNA ratio by ESI mass spectrometry; type: nucleic-acid assay; conditions: Homo sapiens; how it was run: as §1
Nucleic Acid [6] = experiment: Binding affinity to hairpin oligomer duplex A4T4 DNA (unknown origin) assessed as change in melting temperature at 2:1 drug/DNA ratio by spectrophotometry; type: nucleic-acid assay
DNA [7] = experiment: Binding affinity to AATTCAATT-AATTGAATT DNA fragment (unknown origin) by DNaseI footprinting analysis; type: nucleic-acid assay; conditions: Homo sapiens
DNA [8] = experiment: Binding affinity to A4CT4-A4GT4 DNA fragment (unknown origin) by DNaseI footprinting analysis; type: nucleic-acid assay; conditions: Homo sapiens
Nucleic Acid [9] = experiment: Binding affinity to biotinylated-hairpin oligomer duplex A4T4 DNA (unknown origin) by surface plasmon resonance method; type: nucleic-acid assay; conditions: Homo sapiens
How it was run: (§2)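 SPR sensorgrams recorded for ligand injected over immobilized hairpin DNA at a concentration series: 2, 3, 5, 7, 10 and 15 nM for A4GT4, higher concentrations for A4IT4 and A4T4.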

Nucleic Acid [10] = experiment: Binding affinity to hairpin oligomer duplex A4GT4 DNA (unknown origin) by circular dichroism method; type: nucleic-acid assay; conditions: Homo sapiens
How it was run: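 Ligand titrated incrementally into the DNA, with CD spectra followed in the DNA region (230 to 290 nm).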

Nucleic Acid [11] = experiment: Binding affinity to biotinylated-hairpin oligomer duplex A4IT4 DNA (unknown origin) by surface plasmon resonance method; type: nucleic-acid assay, Homo sapiens; how it was run: as §2
DNA [12] = experiment: Binding affinity to AATTGCAATT-AATTGCAATT DNA fragment (unknown origin) by DNaseI footprinting analysis; type: nucleic-acid assay; conditions: Homo sapiens
Nucleic Acid [13] = experiment: Binding affinity to biotinylated-hairpin oligomer duplex A4GT4 DNA (unknown origin) by surface plasmon resonance method in presence of 0.1 M Na+ ion; type: nucleic-acid assay, Homo sapiens; how it was run: as §2
Nucleic Acid [14] = experiment: Binding affinity to biotinylated-hairpin oligomer duplex A4GCT4 DNA (unknown origin) by surface plasmon resonance method; type: nucleic-acid assay; conditions: Homo sapiens

Structure (SMILES): N=C(N)c1ccc2nc(-c3ccc(-c4cccc(-c5ccc(-c6nc7ccc(C(=N)N)cc7[nH]6)cc5)n4)cc3)[nH]c2c1
- Activity (Nucleic Acid [1]): inactive
- ΔTm (Nucleic Acid [2]): 19 °C
- Activity (Nucleic Acid [3]): Active
- ΔTm (Nucleic Acid [4]): 5 °C
- Activity (Nucleic Acid [5]): Active
- ΔTm (Nucleic Acid [6]): 24 °C

Structure (SMILES): N=C(N)c1ccc2nc(-c3ccc(OCc4cccc(COc5ccc(-c6nc7ccc(C(=N)N)cc7[nH]6)cc5)n4)cc3)[nH]c2c1
- Activity (DNA [7]): Active
- Activity (Nucleic Acid [1]): inactive
- Activity (DNA [8]): Active
- Activity (Nucleic Acid [9]): Active
- Activity (Nucleic Acid [10]): Active
- Kd (Nucleic Acid [11]): 1.2 nM
- Activity (DNA [12]): inactive
- ΔTm (Nucleic Acid [2]): 22 °C
- ΔTm (Nucleic Acid [4]): 8 °C
- Activity (Nucleic Acid [5]): Active
- Kd (Nucleic Acid [13]): 0.015 nM
- Activity (Nucleic Acid [14]): inactive
- ΔTm (Nucleic Acid [6]): 15 °C

Structure (SMILES): CN1CCN(c2ccc3nc(-c4ccc(OCc5cccc(COc6ccc(-c7nc8ccc(N9CCN(C)CC9)cc8[nH]7)cc6)n5)cc4)[nH]c3c2)CC1
- ΔTm (Nucleic Acid [2]): 19 °C
- ΔTm (Nucleic Acid [4]): 6 °C
- ΔTm (Nucleic Acid [6]): 14 °C

Structure (SMILES): N=C(N)c1ccc2nc(-c3ccc(OCc4cccc(COc5ccc(-c6nc7ccc(C(=N)N)cc7[nH]6)cc5)c4)cc3)[nH]c2c1
- Activity (DNA [7]): Active
- Activity (Nucleic Acid [1]): inactive
- Activity (DNA [8]): Active
- Activity (DNA [12]): Active
- ΔTm (Nucleic Acid [2]): 17 °C
- Activity (Nucleic Acid [3]): Active
- ΔTm (Nucleic Acid [4]): < 1 °C
- Activity (Nucleic Acid [5]): Active
- ΔTm (Nucleic Acid [6]): 21 °C
